# High-throughput results from PubChem BioAssay.
# TNF necrop inh – inhibitors of TNF-alpha triggered necroptosis, primary screen, cell-based, Jurkat FADD-/-, single concentration | Jurkat FADD-/- TNF necroptosis rescue, ATP luminescence, 24 h; 0 = TNF only, 100 = no-TNF cells | activation (protection from cell death), % at 10 µM | 220,000 tested, 0.068% active;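 active means activation, meaning protection from cell death, of at least 50% relative to plate controls; inactive means activation below 50%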;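 further: necroptosis triggered by 40 ng/mL TNF-alpha added together with compound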
# Dynein cargo inh – inhibitors of GR-EGFP nuclear translocation, primary screen, dynein cargo transport inhibitor project, imaging, high-content, 3617.4 mouse cells; test concentration mostly 20 µM; stimulated with dexamethasone, 1 µM; hits give low values; z-score, hits read low; 220,000 tested, 0.47% active; AID 1381, 2008;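 active means plate z-score of nuclear minus cytoplasmic receptor signal below a set negative limit, without overly bright fluorescence or cell loss, cut at about -3.5 in these data, passing the limit was not always enough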;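 further: z-score of nuclear minus cytoplasmic ring GR-EGFP intensity difference per well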
#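 Buffer or medium: tet-free, stripped-serum medium; reagent: dexamethasone at 1.0 µM final, 30 min; incubation: 48 h induction, 1 h compound, 30 min dex at 37 °C; measured by: formaldehyde fixation, Hoechst nuclear stain, 10x automated fluorescence imaging; read-out: nuclear-to-cytoplasmic GR-EGFP distribution per well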
# zVAD death inh – inhibitors of zVAD-triggered necroptosis, primary screen, L929 cells; L929 zVAD necroptosis rescue, ATP luminescence, 24 h; with zVAD 60 µM; viability rescue, % at 10 µM; 220,000 tested, 0.38% active;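 active means activation, scaled between plate controls, above about 75%, limit read from the data; inactive means activation under that limit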;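 further: 0% = zVAD with DMSO and 100% = DMSO alone without zVAD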
# MDM2 E3 inh – MDM2-luciferase reporter signal enhancers, primary screen, MDM2 E3 ligase inhibitor project, cell-based, luminescence, 1536-well; E3 ubiquitin-protein ligase Mdm2 (Homo sapiens), Q00987; cell-based MDM2 ubiquitination luciferase reporter, 2 h; 0 = plate control, 100 = twice control, blank-subtracted; signal enhancement, % at 5 µM; 210,000 tested, 0.11% active;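 active means signal enhancement of 30% or more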;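 further: luminescence tracks abundance of the self-degrading MDM2-luciferase fusion protein; higher signal means inhibition of MDM2 E3 ligase activity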
# Target sequence (Q00987 whole entry, looked up, the tested form may be a part): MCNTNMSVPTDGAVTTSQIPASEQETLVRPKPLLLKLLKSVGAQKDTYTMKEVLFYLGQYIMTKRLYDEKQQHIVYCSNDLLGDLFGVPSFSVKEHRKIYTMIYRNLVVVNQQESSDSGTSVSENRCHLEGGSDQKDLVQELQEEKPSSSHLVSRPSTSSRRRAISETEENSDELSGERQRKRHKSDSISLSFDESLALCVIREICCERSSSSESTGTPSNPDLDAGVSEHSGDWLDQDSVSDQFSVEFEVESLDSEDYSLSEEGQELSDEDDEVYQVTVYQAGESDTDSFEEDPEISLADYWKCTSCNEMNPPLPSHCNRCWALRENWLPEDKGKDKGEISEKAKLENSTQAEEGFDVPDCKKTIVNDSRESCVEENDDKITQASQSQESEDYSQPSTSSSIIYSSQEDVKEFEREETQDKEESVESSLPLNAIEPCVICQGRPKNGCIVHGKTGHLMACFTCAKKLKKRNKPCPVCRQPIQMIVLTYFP
#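 Material: stable MDM2–luciferase fusion reporter cells / Quantity: 2000 cells/well / Dosing: single 5 µM compound dose, 0.2% final DMSO / Buffer or medium: DMEM / Schedule: 4 h cell settling then 2 h compound exposure, 37 °C / Detection: luminescence with SteadyLite reagent, 15 min at room temperature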
# Autophagy mod – autophagy modulators in MEF cells, primary screen, imaging, high-content, MEF GFP-LC3; calls only at 10 µM (by protocol); MEF GFP-LC3 puncta imaging; test concentration mostly 10 µM; 190,000 tested, 0.98% active; AID 463193, 2010;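 active means percentage of spot-positive cells more than 3 SD above its plate mean, without a fluorescence outlier flag or 80% toxicity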;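 further: spot-positive cell cutoff set from DMSO-treated cells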
# Hck Nef HTS – inhibitors of Nef-activated human Hck kinase, primary screen, biochemical, Z-Lyte FRET, 384-well, Hck-YEEI. Recombinant Hck-YEEI plus Nef, Z-Lyte FRET kinase assay. inhibition, % at 20 µM. 220,000 tested, 0.68% active. AID 463187, 2010;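 active means Hck-Nef kinase inhibition above about 50%, limit read from the data; inactive means inhibition below that limit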;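 further: 0% = DMSO with Hck plus Nef and 100% = Hck alone without Nef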
# Dynein confirm – dynein cargo transport inhibitors, GR-EGFP translocation, confirmation, imaging, high-content imaging, GR-EGFP cells | shares compounds with Dynein cargo inh | 3617.4 GR-EGFP nuclear translocation imaging, dexamethasone-induced | calls only at 20 µM | 1,000 tested, 69% active | AID 463116, 2010;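 active means inhibition of receptor movement into the nucleus at or above a set limit in both runs, with normal cell brightness and cell count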;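 further: dexamethasone at 1 µM final in well for 30 min; nuclear minus cytoplasmic GR-EGFP mean intensity difference in channel 2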
# Hck Nef conf – retest of Hck:Nef kinase inhibitor hits, confirmation, biochemical, Z-Lyte FRET, 384-well, p-Tyr peptide counterscreen | AID 463188, 2010 | Recombinant Hck-YEEI:Nef, Z-Lyte FRET kinase assay | calls only at 10 µM | shares compounds with Hck Nef HTS | 1,300 tested, 28% active;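 active means average inhibition of at least 50%, with Z-scores no higher than 3 in both the phospho-tyrosine peptide and fluorescence counterscreens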
# Numbers without * were called inactive; i = inactive; . = no result shown; + = active, no number. Compounds with a hit are over-represented: about 2.4% of the library has one in this group of screens.
SMILES,TNF necrop inh,Dynein cargo inh,zVAD death inh,MDM2 E3 inh,Autophagy mod,Hck Nef HTS,Hck Nef conf,others
CCOC(=O)c1c(N)sc2c(OCC)c(Br)ccc12,-1.2,0.193,0.1,8.1,i,9.0,.,
O=C1C(=Cc2cccn2-c2ccccc2)C(=O)c2ccccc21,21.0,-0.341,.,-6.5,i,12.8,.,
CC(=O)Oc1cc2oc(=O)c3c(c2cc1Cl)CCC3,-0.5,3.22,-0.7,-8.3,i,111.2*,.,
COCCN(CC(=O)NC1CCCCC1)C(=O)/C=C/C(=O)c1ccc(OC)cc1O,-14.2,-3.69*,0.8,-19.3,i,6.1,.,Dynein confirm=+
CCCn1nc(-c2ccccc2)c2nc3ccccc3nc21,-3.0,-4.51,0.0,-2.4,+,-1.0,.,Dynein confirm=i
COc1ccccc1/C=C/C=c1\sc2nc(=O)c(Cc3ccccc3)nn2c1=O,-1.9,-1.12,0.3,-8.1,.,80.7*,+,
O=C(N/N=C/c1ccc(-c2cccc([N+](=O)[O-])c2)o1)c1ccccc1O,-3.4,1.7,-0.5,-13.7,i,9.0,.,
O=C(CCSc1ccccn1)c1ccccc1,1.2,-3.96*,0.2,4.1,i,13.7,.,Dynein confirm=i
Cc1cc(C(=O)Cn2c(CO)nc3ccccc32)c(C)n1C,-0.2,-0.143,0.9,-12.8,.,7.4,.,
COc1ccc(NC(=O)Nc2nnc(-c3cccs3)s2)cc1,0.9,-1.11,1.4,.,.,27.1,.,
COc1cc([N+](=O)[O-])ccc1-c1ccc(/C=N/NC(=O)c2ccccc2O)o1,-1.1,-0.412,0.6,-11.2,.,73.6*,i,
O=C(O)c1cc(-c2ccco2)nn1-c1cccc(Cl)c1,-0.5,0.555,-0.5,-3.4,i,51.7*,i,
Cc1cc(C)n(-c2nc3ccccc3n3cnnc23)n1,-2.9,0.152,-0.1,-14.6,i,-0.7,.,
O=C(/C=C/c1ccc(Cl)cc1)NC1CC2CCC1C2 (configuration not stated),2.0,-0.483,1.9,-2.0,i,0.1,.,
O=C(Nc1ccc(N2CCN(C(=O)c3ccc(Cl)cc3)CC2)cc1)c1ccc([N+](=O)[O-])o1,-10.8,-4.86*,46.5,-10.9,i,3.7,.,Dynein confirm=+
COc1cc(C2c3c(oc4ccccc4c3=O)C(=O)N2Cc2ccco2)ccc1O (configuration not stated),-0.9,-0.589,-0.1,2.8,i,-1.3,.,
C[C@H](NC(=O)c1[nH]cnc1C(=O)Nc1ccc(CNC(=O)OC(C)(C)C)cc1)C(=O)OC(C)(C)C,-5.2,-0.398,1.0,-4.8,.,57.2*,i,
COc1ccc(OCC(O)CNC(=O)Nc2cccc3ccccc23)cc1 (configuration not stated),0.6,-0.0152,1.9,2.8,.,6.8,.,
Cc1ccsc1/C=N/Nc1ncnc2nc[nH]c12,-6.8,-0.774,64.2,-1.1,i,75.6*,+,
CC1=NNC(=O)/C1=C\c1cn(-c2ccccc2)nc1-c1ccccc1,-14.5,-3.93*,-1.6,8.0,i,181.4*,+,Dynein confirm=i
COCCCn1c(N)c(-c2nc3ccccc3n2C)c2nc3ccccc3nc21,-3.0,-0.791,0.0,-14.5,i,-4.6,.,
CC1=NOC(=O)/C1=C\c1ccc(-c2ccccc2Br)o1,-4.2,-3.67*,1.8,-23.4,i,51.7*,i,Dynein confirm=+
COc1ccc(CNC(=O)CCNS(=O)(=O)c2cccc3nsnc23)cc1,1.3,0.893,0.3,-11.0,i,153.6*,i,
COc1ccc(-c2c3c(nc4sc5c(Cl)nc(C)nc5c24)CCC3)cc1,-19.4,0.383,-0.4,-6.5,i,2.2,.,
COc1ccc(/C=N/NC(=O)c2cccc(O)c2)cc1Cn1nc(C)c([N+](=O)[O-])c1C,-4.3,-0.457,0.7,.,i,16.2,.,
SMILES,TNF necrop inh,Dynein cargo inh,zVAD death inh,MDM2 E3 inh,Autophagy mod,Hck Nef HTS,Hck Nef conf,others
CCOC(=O)c1cc(-c2ccc(F)cc2)n(CC(=O)NC(C)CC)c1C (configuration not stated),3.8,0.543,-0.2,-16.9,i,12.4,.,
COc1ccc2nc(-n3c(O)c(C4=c5ccccc5=NC4=O)[nH]c3=S)sc2c1,-1.6,1.71,-0.5,-8.2,i,102.5*,+,
COc1ccccc1N1CCN(c2ncc(C(=O)N3CCN(c4cccc(Cl)c4)CC3)c3ccccc23)CC1,-7.8,-1.29,1.4,-0.7,i,-2.5,.,
Cc1ccc(NC(=O)COn2nnc3ccc(S(=O)(=O)N(C)C)cc32)cc1F,-1.1,-0.896,-0.3,-9.6,i,2.5,.,
Cc1ccc(C)c(NC(=O)Cn2nc(-c3ccccc3)nc2-c2ccccc2)c1,-0.4,0.31,1.1,-7.0,i,58.6*,i,
COc1ccc2nc(SCC(=O)Nc3cc(C)on3)[nH]c2c1,2.6,-0.186,0.0,17.9,i,2.4,.,
O=C(CCN1CCN(c2ccccc2)CC1)N/N=C/c1ccc(O)c(O)c1O,-0.6,-0.14,0.8,.,i,53.5*,i,
Cc1ccc(NC(=O)Nc2sc(=S)n(C)c2C)cc1,1.3,-0.223,-0.4,-53.8,i,92.4*,i,
CNc1nc(-c2ccc3c(c2)CCN3S(=O)(=O)c2ccccc2)c(C)s1,-10.3,0.115,13.7,16.6,i,19.2,.,
CCCn1c(NC(=O)c2ccc(Cl)c(S(=O)(=O)N3CCCC3)c2)nc2ccccc21,-7.0,-0.471,63.5,-4.5,i,72.6*,+,
O=C1ON=C(c2ccccc2)/C1=C\c1ccco1,-6.5,-4.44*,-0.8,-8.5,.,53.9*,i,Dynein confirm=+
Cc1ccc2cc3c(N)c(C(=O)N4CCOCC4)sc3nc2c1,-5.5,-0.659,1.5,-16.1,i,0.0,.,
Cc1cc(C)n(C(C[N+](=O)[O-])c2ccc(Cl)cc2)n1 (configuration not stated),0.3,-5.57*,-0.7,-15.2,i,1.7,.,Dynein confirm=i
CN1C(=S)N(c2cccnc2)C(=O)/C1=C\c1ccc(N(C)C)cc1,-3.1,0.934,1.3,-14.1,i,41.4,.,
O=C(O)CC1S/C(=N/N=C/c2ccc(-c3ccc(Cl)c([N+](=O)[O-])c3)o2)NC1=O (configuration not stated),-0.7,0.163,3.6,-5.2,i,119.1*,i,
